ChEMBL document CHEMBL2331340, “Novel antitumor indolizino[6,7-b]indoles with multiple modes of action: DNA cross-linking and topoisomerase I and II inhibition” (J Med Chem, 2013)

How the values were obtained:
CCRF-CEM = assay: Cytotoxicity against human CCRF-CEM cells after 72 hrs by XTT assay; assay type: functional, cell-based
In short: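 CCRF-CEM T-ALL cells incubated with compound for 72 h. XTT with phenazine methosulfate then added for 6 h at 37 °C, absorbance read at 450 and 630 nm. IC50 from six or seven concentrations by median-effect analysis; mean ± STDEV, n = 3.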

HCT-116 = assay: Cytotoxicity against human HCT116 cells after 72 hrs by Alamar blue assay; assay type: functional, cell-based; settings: HCT-116, 72 h
In short: (§1)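 Cells exposed to compound for 72 h, then Alamar blue added with a further 10−12 h at 37 °C and a spectrophotometric read. IC50 from six or seven concentrations by median-effect analysis; mean ± STDEV, n = 3. CL141T is a line derived from a patient lung tumor passaged as a SCID mouse xenograft.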

[1] = Cytotoxicity against human OECM1 cells after 72 hrs by Alamar blue assay; assay type: functional, cell-based; settings: OECM1, 72 h; in short: as §1
[2] = Cytotoxicity against human CL141T cells after 72 hrs by Alamar blue assay; assay type: functional, cell-based; in short: as §1
[3] = Cytotoxicity against human H460 cells after 72 hrs by Alamar blue assay; assay type: functional, cell-based; settings: NCI-H460, 72 h; in short: as §1
PC-3 = assay: Cytotoxicity against human PC3 cells after 72 hrs by Alamar blue assay; assay type: functional, cell-based; settings: PC-3, 72 h; in short: as §1
MX1 = assay: Cytotoxicity against human MX1 cells after 72 hrs by SRB assay; assay type: functional, cell-based; settings: MX1, 72 h
[4] = Resistance factor, ratio of IC50 for human KB-VIN10 cells to IC50 for human KB cells; assay type: functional
[5] = Cytotoxicity against human KB-VIN10 cells after 72 hrs by Alamar blue assay; settings: KB-VIN10, 72 h
KB = assay: Cytotoxicity against human KB cells after 72 hrs by Alamar blue assay
A549 = assay: Cytotoxicity against human A549 cells after 72 hrs by Alamar blue assay; assay type: functional, cell-based; settings: A549, 72 h; in short: as §1
[6] = Cytotoxicity against human MES-SA/Dx5 cells after 72 hrs by Presto Blue assay; assay type: functional, cell-based; settings: MES-SA/Dx5, 72 h
In short: (§2)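 MES-SA and doxorubicin-resistant MES-SA/dx5 cells exposed for 72 h, then PrestoBlue added for 3 h at 37 °C, absorbance read at 570 and 600 nm. IC50 by median-effect analysis of six or seven concentrations; mean ± STDEV of three to six independent experiments.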

MES-SA = assay: Resistance factor, ratio of IC50 for human MES-SA/Dx5 cells to IC50 for human MES-SA cells; assay type: functional
[7] = Cytotoxicity against human HEL299 cells; assay type: cell-based; settings: HEL 299
[8] = Cytotoxicity against human MES-SA cells after 72 hrs by Presto Blue assay; assay type: functional, cell-based; in short: as §2
HT-29 = assay: Cytotoxicity against human HT-29 cells after 72 hrs by Alamar blue assay; assay type: functional, cell-based; settings: HT-29, 72 h; in short: as §1

| SMILES | IC50 (CCRF-CEM) [µM] | IC50 (HCT-116) [µM] | IC50 [1] [µM] | IC50 [2] [µM] | IC50 (PC-3) [µM] | further results |
| --- | --- | --- | --- | --- | --- | --- |
| COc1ccc(-c2c(COC(=O)NC(C)C)c(COC(=O)NC(C)C)c3n2Cc2c(c4ccccc4n2C)C3)cc1 | 0.12 | 5.93 | 4.17 | 4 | 6.84 | IC50 [3]: 9.52 µM |
| COc1ccc(-c2c(CO)c(CO)c3n2Cc2c(c4ccccc4n2C)C3)cc1 | 1.3 |  |  |  |  |  |
| CCNC(=O)OCc1c(COC(=O)NCC)c(-c2ccc(F)c(Cl)c2)n2c1Cc1c(n(C)c3ccccc13)C2 | 1.8 |  |  |  |  |  |
| CCNC(=O)OCc1c(COC(=O)NCC)c(-c2ccc(OC)c(OC)c2)n2c1Cc1c(n(C)c3ccccc13)C2 | 0.3 |  | 5.29 | 11.2 | 8.03 |  |
| CC(C)NC(=O)OCc1c(COC(=O)NC(C)C)c(-c2ccc(F)c(F)c2)n2c1Cc1c(n(C)c3ccccc13)C2 | 0.44 |  | 15.2 | 18.3 | 34.2 |  |
| CCc1c(COC(=O)NC(C)C)c(COC(=O)NC(C)C)c2n1Cc1c(c3ccccc3n1C)C2 | 0.16 | 2.22 | 2.02 | 2.66 | 2.1 |  |
| Cc1c(CO)c(CO)c2n1Cc1c(c3ccccc3n1Cc1ccccc1)C2 | 0.29 |  | 4.17 | 2.76 | 4.52 |  |
| Cn1c2c(c3ccccc31)Cc1c(CO)c(CO)c(-c3ccccc3)n1C2 | 1.17 |  |  |  |  |  |
| CC(C)NC(=O)OCc1c(COC(=O)NC(C)C)c(-c2ccc(F)c(Cl)c2)n2c1Cc1c(n(C)c3ccccc13)C2 | 1.91 |  |  |  |  |  |
| Cc1c(COC(=O)NC(C)C)c(COC(=O)NC(C)C)c2n1Cc1c(c3ccccc3n1Cc1ccccc1)C2 | 0.1 | 3.92 | 4.2 | 4.66 | 4.18 | IC50 [3]: 7.26 µM |
| CCNC(=O)OCc1c(COC(=O)NCC)c(-c2ccc(Cl)cc2)n2c1Cc1c(n(C)c3ccccc13)C2 | 0.35 | 1.17 | 9.01 | 7.88 | 4.95 | IC50 (MX1): 1.83 µM |
| CC[C@]1(O)C[C@H]2CN(CCc3c([nH]c4ccccc34)[C@@](C(=O)OC)(c3cc4c(cc3OC)N(C=O)[C@H]3[C@@](O)(C(=O)OC)[C@H](OC(C)=O)[C@]5(CC)C=CCN6CC[C@]43[C@@H]65)C2)C1 [VINCRISTINE] |  |  |  |  |  | Ratio IC50 [4]: 143.7; IC50 [5]: 0.303 µM; IC50 (KB): 0.00211 µM |
| CCc1c(CO)c(CO)c2n1Cc1c(c3ccccc3n1C)C2 | 0.2 |  | 2.11 | 1.32 | 3.32 | IC50 (A549): 3.15 µM; IC50 [6]: 0.47 µM; Ratio IC50 [4]: 0.79; IC50 [5]: 1.56 µM; Ratio IC50 (MES-SA): 0.61; IC50 (KB): 1.97 µM; IC50 [7]: 4.24 µM; IC50 [8]: 0.77 µM; IC50 (HT-29): 8.56 µM |
| Cc1c(COC(=O)NC(C)C)c(COC(=O)NC(C)C)c2n1Cc1c(c3ccccc3n1C)C2 | 0.03 | 1.26 | 1.45 | 2.43 | 3.03 | IC50 (A549): 3.81 µM; IC50 (MX1): 0.25 µM; IC50 (HT-29): 10.8 µM |
| COc1cccc2c1C(=O)c1c(O)c3c(c(O)c1C2=O)C[C@@](O)(C(=O)CO)C[C@@H]3O[C@H]1C[C@H](N)[C@H](O)[C@H](C)O1 [DOXORUBICIN] |  |  |  |  |  | IC50 [6]: 2.3 µM; Ratio IC50 (MES-SA): 60.52; IC50 [8]: 0.038 µM |
| CC(C)NC(=O)OCc1c(COC(=O)NC(C)C)c(-c2ccc(Cl)cc2)n2c1Cc1c(n(C)c3ccccc13)C2 | 0.44 | 9.28 | 12.7 | 14 | 13.1 | IC50 (MX1): 12.4 µM |
| Cn1c2c(c3ccccc31)Cc1c(CO)c(CO)c(-c3ccc(F)c(F)c3)n1C2 | 7.94 |  |  |  |  |  |

| SMILES | IC50 (CCRF-CEM) [µM] | IC50 (HCT-116) [µM] | IC50 [1] [µM] | IC50 [2] [µM] | IC50 (PC-3) [µM] | further results |
| --- | --- | --- | --- | --- | --- | --- |
| CCNC(=O)OCc1c(COC(=O)NCC)c2n(c1CC)Cc1c(c3ccccc3n1C)C2 | 0.16 | 1.8 | 3.9 | 2.85 | 5 |  |
| COc1cc(-c2c(CO)c(CO)c3n2Cc2c(c4ccccc4n2C)C3)cc(OC)c1OC | 4.45 |  |  |  |  |  |
| CCNC(=O)OCc1c(COC(=O)NCC)c2n(c1C)Cc1c(c3ccccc3n1Cc1ccccc1)C2 | 0.14 | 3.84 | 5.42 |  | 5.05 | IC50 [3]: 8.31 µM |
| CCNC(=O)OCc1c(COC(=O)NCC)c(-c2ccc(OC)cc2)n2c1Cc1c(n(C)c3ccccc13)C2 | 0.1 | 7.1 | 6.15 | 8.13 | 8.3 |  |
| CCn1c2c(c3ccccc31)Cc1c(COC(=O)NC(C)C)c(COC(=O)NC(C)C)c(C)n1C2 | 0.14 | 2.2 | 2.27 | 1.88 | 3.28 | IC50 (A549): 2.64 µM; IC50 (HT-29): 6.36 µM |
| CCNC(=O)OCc1c(COC(=O)NCC)c(-c2ccc(F)cc2)n2c1Cc1c(n(C)c3ccccc13)C2 | 0.39 |  | 8.6 | 12.4 | 14.6 |  |
| CC(C)NC(=O)OCc1c(COC(=O)NC(C)C)c(-c2ccccc2)n2c1Cc1c(n(C)c3ccccc13)C2 | 0.13 |  | 4.87 | 9.6 | 7.84 | IC50 [3]: 4.72 µM |
| COc1ccc(-c2c(CO)c(CO)c3n2Cc2c(c4ccccc4n2C)C3)cc1OC | 0.96 |  | 37.2 | 33.1 | 37.9 |  |
| Cn1c2c(c3ccccc31)Cc1c(CO)c(CO)c(-c3ccc(F)c(Cl)c3)n1C2 | 14.4 |  |  |  |  |  |
| Cn1c2c(c3ccccc31)Cc1c(CO)c(CO)c(-c3ccc(Cl)cc3)n1C2 | 4.58 | 17.5 | 17.2 | 23.8 | 12.9 | IC50 (MX1): 11.3 µM |
| CCNC(=O)OCc1c(COC(=O)NCC)c(-c2ccccc2)n2c1Cc1c(n(C)c3ccccc13)C2 | 0.23 |  | 5.19 | 10.5 | 9.13 |  |
| CCNC(=O)OCc1c(COC(=O)NCC)c(-c2cc(OC)c(OC)c(OC)c2)n2c1Cc1c(n(C)c3ccccc13)C2 | 0.62 |  |  |  |  |  |
| CCNC(=O)OCc1c(COC(=O)NCC)c(-c2ccc(F)c(F)c2)n2c1Cc1c(n(C)c3ccccc13)C2 | 0.13 |  | 14.4 | 9.61 | 6.76 | IC50 [3]: 18.9 µM |
| COc1ccc(-c2c(COC(=O)NC(C)C)c(COC(=O)NC(C)C)c3n2Cc2c(c4ccccc4n2C)C3)cc1OC | 0.3 |  |  |  |  |  |
| Cn1c2c(c3ccccc31)Cc1c(CO)c(CO)c(-c3ccc(F)cc3)n1C2 | 1.46 |  |  |  |  |  |
| COc1cc(-c2c(COC(=O)NC(C)C)c(COC(=O)NC(C)C)c3n2Cc2c(c4ccccc4n2C)C3)cc(OC)c1OC | 0.95 |  |  |  |  |  |
